Source: ChEMBL document CHEMBL1154185 (J Med Chem, 2009)
Calls of active or inactive are those of the source.

Experiments:
[1] = system: U-373MG ATCC; assay: Induction of non-apoptotic cell death in human U373 cells at 50 uM after 72 hrs by annexin-V/propidium iodide staining based flow cytometry; assay type: functional
Method in brief: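 Flow cytometry with annexin-V/propidium iodide double staining after 72 h. U373 given 0, 5 or 50 μM; MCF-7 treated 72 h with a 1 μM pro-apoptotic positive control. Early apoptosis = AV+/PI−, late = AV+/PI+, non-apoptotic death = AV−/PI+. Means ± SEMs.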

[2] = system: A549; assay: Reduction in mitosis occurrence in proapoptotic stimuli-resistant human A549 cells at 5 uM after 72 hrs by quantitative video microscopy; assay type: functional; parameters: scale not given: the % may be the effect or the level left
Method in brief: (§1)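 Cells treated 72 h with 5 μM compound and filmed by computer-assisted phase-contrast videomicroscopy; mitoses counted within a 2 mm² frame over the 72 h observation period, compared with untreated control.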

[3] = Reduction in mitosis occurrence in proapoptotic stimuli-resistant human U373 cells at 5 uM after 72 hrs by quantitative video microscopy; assay type: functional, U-373MG ATCC; parameters: scale not given: the % may be the effect or the level left; method in brief: as §1
[4] = Growth inhibition of proapoptotic stimuli-sensitive human Hs683 cells after 72 hrs by MTT assay; assay type: functional, cell-based, Hs 683; settings: Homo sapiens, Hs 683, 72 h
Method in brief: (§2)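 MTT assay. Cells were plated at 10,000–40,000 cells/mL and left 24 h to attach, then exposed to compound for 72 h (untreated controls). Formazan was read at 570 nm (reference 630 nm). Tested up to 10 μM (first panel) or up to 100 μM (second panel). Sextuplicate. U373 grown in MEM + 5% FBS; Hs683, SK-MEL-28 and B16F10 in RPMI + 10% FBS.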

[5] = Growth inhibition of human WS1 cells after 72 hrs by MTT assay; assay type: cell-based; settings: WS1, 72 h
Method in brief: (§3)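 Cells plated 24 h in 96-well plates (10,000-40,000 cells/mL by cell type) in MEM (5% or 10% heat-inactivated FBS; with 100 μM non-essential amino acids for WI-38 and NHDF) or RPMI 10% FBS (A549), then exposed 72 h to compound up to 100 μM; MTT reduction read at 570 nm (reference 630 nm); sextuplicate.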

[6] = system: A549; assay: Reduction of colony formation in undifferentiated proapoptotic stimuli-resistant human A549 cells at 5 uM under anchorage-independent culture conditions by quantitative video microscopy
[7] = system: U-373MG ATCC; assay: Cytostatic activity against proapoptotic stimuli-resistant human U373 cells at 5 uM after 72 hrs by quantitative video microscopy; assay type: functional, cell-based
Method in brief: (§4)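 Phase-contrast time-lapse videomicroscopy with 5 μM for 72 h vs untreated control. Growth level = cell count in last frame / first frame (0 h). Global growth ratio compares treated with control growth level. Counts done in triplicate with an interactive tool. Morphology followed over the same period.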

[8] = Growth inhibition of proapoptotic stimuli-resistant human U373 cells after 72 hrs by MTT assay; assay type: functional, cell-based, U-373MG ATCC; settings: Homo sapiens, U373 MG, 72 h; method in brief: as §2
[9] = system: A549; assay: Inhibition of cytokinesis in proapoptotic stimuli-resistant human A549 cells at 5 uM after 72 hrs by quantitative video microscopy; assay type: functional, cell-based
Method in brief: (§5)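 Quantitative videomicroscopy with 5 μM for 72 h. Mitoses counted within a 2 mm² frame over the 72 h observation. Single cells in treated colonies were tracked at high magnification to follow mitosis and cytokinesis over time.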

[10] = system: SK-MEL-28; assay: Growth inhibition of proapoptotic stimuli-resistant human SK-MEL-28 cells after 72 hrs by MTT assay; assay type: functional, cell-based; settings: Homo sapiens, SK-MEL-28, 72 h; method in brief: as §2
[11] = system: U-373MG ATCC; assay: Cytotoxic activity against proapoptotic stimuli-resistant human U373 cells assessed as induction of cell death at 5 uM after 72 hrs by quantitative video microscopy; assay type: functional, cell-based; method in brief: as §4
[12] = Growth inhibition of proapoptotic stimuli-resistant human OE21 cells after 72 hrs by MTT assay; assay type: functional, cell-based; settings: Homo sapiens, OE21, 72 h
[13] = system: U-373MG ATCC; assay: Inhibition of cell migration of proapoptotic stimuli-resistant human U373 cells at 5 uM by quantitative video microscopy; assay type: functional, cell-based
Method in brief: (§6)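 Quantitative videomicroscopy of cells untreated or given 0.5 or 5 μM. Migration scored as MRDO, the greatest linear distance each single cell travels from its origin, over 12 or 24 h of observation. Means ± SEMs.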

[14] = system: B16-F10; assay: Antitumor activity against mouse B16F10 cells implanted in iv dosed B6D2F1 mouse assessed as active dose increasing mouse survival administered thrice weekly for 3 consecutive weeks starting from 5th day post tumor grafting; assay type: functional
[15] = system: B16-F10; assay: Antitumor activity against mouse B16F10 cells implanted in B6D2F1 mouse assessed as increase in mouse survival at 40 mg/kg, iv administered thrice weekly for 3 consecutive weeks starting from 5th day post tumor grafting; assay type: functional, organism-based; parameters: dose 40 mg/kg
Method in brief: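 Female B6D2F1 mice (17-19 g) received stereotactic brain implants of B16F10 melanoma cells, all on the same day. Treatment started on day 5 post-graft: 40 mg/kg i.v. (tail vein) in 50 μL, Mon/Wed/Fri for 3 consecutive weeks. Controls received 50 μL saline i.v.; the reference arm got cisplatin 5 mg/kg i.p. on the same schedule. 11 mice per group; survival analysed.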

[16] = system: U-373MG ATCC; assay: Reduction of colony formation in undifferentiated proapoptotic stimuli-resistant human U373 cells at 0.5 uM under anchorage-independent culture conditions by quantitative video microscopy; assay type: functional, cell-based
[17] = system: A549; assay: Cytostatic activity against proapoptotic stimuli-resistant human A549 cells at 5 uM after 72 hrs by quantitative video microscopy; assay type: functional, cell-based; method in brief: as §4
[18] = system: A549; assay: Reduction of colony formation in undifferentiated proapoptotic stimuli-resistant human A549 cells at 5 uM under anchorage-independent culture conditions by quantitative video microscopy; assay type: functional, cell-based
Method in brief: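 Soft-agar (anchorage-independent) culture of A549 cells, without or with 5 μM, for 38 days after plating. Colonies counted in three 0.4 mm² areas per condition, experiment in hexaplicate. Means ± SEMs.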

[19] = system: U-373MG ATCC; assay: Increase in polymerized actin levels in proapoptotic stimuli-resistant human U373 cells at 5 uM after 6 hrs by fluorescence microscopy; assay type: functional, cell-based
Method in brief: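 U373 cells, untreated or exposed to 5 μM for 6 h, stained and imaged by computer-assisted fluorescence microscopy. Fibrillar (polymerized) actin labelled with Alexa Fluor488-phallacidin (green); globular actin with Alexa Fluor594-DNase I (red).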

[20] = system: NHDF; assay: Growth inhibition of human NHDF after 72 hrs by MTT assay; assay type: cell-based; method in brief: as §3
[21] = system: A549; assay: Increase in polymerized actin levels in proapoptotic stimuli-resistant human A549 cells at 5 uM after 6 hrs by fluorescence microscopy; assay type: functional, cell-based
[22] = system: A549; assay: Growth inhibition of proapoptotic stimuli-resistant human A549 cells after 72 hrs by MTT assay; assay type: functional, cell-based; settings: Homo sapiens, A549, 72 h; method in brief: as §3
[23] = system: U-373MG ATCC; assay: Inhibition of cytokinesis in proapoptotic stimuli-resistant human U373 cells at 5 uM after 72 hrs by quantitative video microscopy; assay type: functional, cell-based; method in brief: as §5
[24] = system: U-373MG ATCC; assay: Increase in actin cytoskeleton rigidity in proapoptotic stimuli-resistant human U373 cells at 5 uM after 6 hrs by fluorescence microscopy
[25] = Growth inhibition of human WI38 cells after 72 hrs by MTT assay; assay type: cell-based; settings: WI-38, 72 h; method in brief: as §3
[26] = system: U-373MG ATCC; assay: Reduction of colony formation in undifferentiated proapoptotic stimuli-resistant human U373 cells at 5 uM under anchorage-independent culture conditions by quantitative video microscopy; assay type: functional, cell-based
[27] = system: A549; assay: Cytotoxic activity against proapoptotic stimuli-resistant human A549 cells assessed as induction of cell death at 5 uM after 72 hrs by quantitative video microscopy; assay type: functional, cell-based; method in brief: as §4
[28] = Toxicity in iv dosed mouse administered once daily for 5 consecutive days measured after 28 days; assay type: organism-based; settings: in vivo
Method in brief: (§7)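 Healthy mice given compound i.v. (tail vein) in 50 μL saline once daily for 5 consecutive days (Monday-Friday) at 5, 10, 20, 40 or 80 mg/kg; 3 mice per group; body weight and survival followed over 28 days; MTD defined as dose just below lowest dose killing at least one mouse; means ± SEM.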

[29] = system: B16-F10; assay: Growth inhibition of proapoptotic stimuli-sensitive mouse B16F10 cells after 72 hrs by MTT assay; assay type: functional, cell-based; settings: Mus musculus, B16-F10, 72 h; method in brief: as §2
[30] = system: A549; assay: Inhibition of cell migration of proapoptotic stimuli-resistant human A549 cells at 5 uM by quantitative video microscopy; assay type: functional, cell-based; method in brief: as §6
[31] = system: Mus musculus; assay: Toxicity in iv dosed mouse assessed as reduction of body weight at 5 to 80 mg/kg, iv administered once daily for 5 consecutive days measured after 28 days; assay type: organism-based; parameters: dose 5-80 mg/kg, route intravenous; settings: in vivo, 672 h; method in brief: as §7

## O[C@H]1[C@H]2c3cc4c(cc3CN3CCC(=C[C@@H]1O)[C@H]23)OCO4 [LYCORINE]
[1]
  Activity: Active
[2]
  Activity: >=90%
[3]
  Activity: >=90%
[4]
  IC50: 6.7 µM
[5]
  IC50: > 100 µM
[6]
  Activity: Active
[7]
  Activity: Active
[8]
  IC50: 7.6 µM
[9]
  Activity: Active
[10]
  IC50: 8.5 µM
[11]
  Activity: inactive
[12]
  IC50: 5.1 µM
[13]
  Activity: Active
[14]
  Dose: 40 mg/kg
[15]
  Activity: Active
[16]
  Activity: Active
[17]
  Activity: Active
[18]
  Activity: Active
[19]
  Activity: Active
[20]
  IC50: > 100 µM
[21]
  Activity: Active
[22]
  IC50: 4.3 µM
[23]
  Activity: Active
[24]
  Activity: Active
[25]
  IC50: > 100 µM
[26]
  Activity: Active
[27]
  Activity: inactive
[28]
  MTD at 672 h: > 80 mg/kg
[29]
  IC50: 6.3 µM
[30]
  Activity: Active
[31]
  Activity: Non-toxic
